# Screens deposited in PubChem BioAssay by several laboratories.
# The list is not random: actives were taken first. Their share in the collection is about 2.6%.
# PG9 Ab binder: binds the HIV-1 gp120 antibody PG9. hit rate 0.43% among 360,000. TR-FRET gp120-PG9 antibody binding. inhibition, % at 6.7 µM; in the data active = inhibition above about 8.5%
# NR2E3 ag-1: NR2E3 (human) agonism; GST-NR2E3/biotin-RetCOR TR-FRET, 1536-well; hit rate 0.12% among 320,000; inhibition of corepressor binding, % at 4.78 µM; Q9Y5X4; AID 2300;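 active = percent inhibition above the cutoff of mean plus 3 SD of all tested compounds, set per screening campaign, cut at about 20% in these data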;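 also: 0% = DMSO wells and 100% = biotin wells as full block of FRET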
# Target sequence (Q9Y5X4 whole entry, looked up): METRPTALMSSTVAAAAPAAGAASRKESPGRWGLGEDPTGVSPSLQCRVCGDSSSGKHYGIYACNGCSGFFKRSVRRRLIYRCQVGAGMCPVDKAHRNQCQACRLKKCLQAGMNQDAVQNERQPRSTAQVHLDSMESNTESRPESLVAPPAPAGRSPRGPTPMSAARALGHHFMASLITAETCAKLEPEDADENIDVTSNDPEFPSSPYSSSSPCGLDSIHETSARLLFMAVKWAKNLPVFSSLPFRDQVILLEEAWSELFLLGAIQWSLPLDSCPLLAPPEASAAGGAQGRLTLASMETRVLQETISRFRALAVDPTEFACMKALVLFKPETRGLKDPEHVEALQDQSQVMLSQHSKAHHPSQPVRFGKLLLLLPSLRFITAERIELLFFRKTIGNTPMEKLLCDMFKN
#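 System: GST-NR2E3 and biotin-RetCOR proteins; probe or stimulus: 7 nM biotin-RetCOR; doses: compound at 4.8 µM, single dose; schedule: Compound–protein incubation for 5 h at 4 °C; detection: time-resolved FRET; read-out: percent inhibition; controls: biotin wells as high control, 0.6% DMSO wells as low control; format: 1536-well plates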
# Rev-erbA mod: Rev-erb alpha (human) modulation. P20393. hit rate 0.79% among 370,000. activity, % at 10 µM. Rev-erbα–FITC-DNA binding, fluorescence polarization, 90 min;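 active = activity above about 14%, limit read from the data; passing the limit was not always enough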;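 also: 0% = DMSO wells with 35 nM protein and 100% = DMSO wells with 750 nM protein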
# rCAG RNA binder: molecules binding r(CAG) RNA repeats | r(CAG) RNA repeat, TO-PRO-1 dye displacement fluorescence | AID 651821 | inhibition, % at 3 µM | hit rate 1.3% among 370,000;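 active = inhibition above the plate cutoff, the mean of all test compounds on that plate plus 3 SD, cut at about 35% in these data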;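 also: 0% = DMSO alone and 100% = 100 µM mitoxantrone as full dye displacement; higher means more dye released from RNA so lower well fluorescence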
# NR2E3 ag-2: human photoreceptor-specific nuclear receptor agonism; CHO-S Gal4-NCOR/VP16-NR2E3 two-hybrid, luciferase; hit rate 0.35% among 360,000; inhibition of corepressor binding, % at 3.98 µM;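 active = inhibition above the mean of all tested compounds plus 3 SD, cut at about 70% in these data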;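 also: 0% = DMSO with NR2E3 transfected cells and 100% = cells lacking NR2E3 construct; higher means lower luciferase signal from less NR2E3 corepressor binding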
# Rev-erbA confirm: Rev-erb alpha (human) modulation, hit confirmation. AID 1259319. activation, % at 25 µM. hit rate 61% among 3,000. Rev-erb alpha FITC-DNA binding, fluorescence polarization, 90 min. shares compounds with Rev-erbA mod;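 active = activation at or above a set limit, or at least 3 SD above the negative control mean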;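 also: 0% = 35 nM protein with DMSO and 100% = 750 nM protein high control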
# RORg DNA counter: affects RORgamma DNA binding in a Rev-erb alpha counter-screen. shares compounds with Rev-erbA mod. purified RORgamma protein-FITC-DNA binding, fluorescence polarization. IC50, µM. hit rate 8% among 910;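 active = Compounds whose fitted half-maximal concentration for disrupting protein-DNA binding is below 10 micromolar; the record names Rev-erb in its text, so the target is in doubt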
# Starred values were filed as active, the others as inactive; . = no result given.
SMILES,PG9 Ab binder,NR2E3 ag-1,Rev-erbA mod,rCAG RNA binder,NR2E3 ag-2,Rev-erbA confirm,others
COc1ccc(-n2c(C)cc(/C=C3\SC(=S)NC3=O)c2C)cc1,-3,1,-2,14,-75,.,
CC1=NN(c2ccc(C)cc2C)C(=O)C1C(c1ccccc1O)C1C(=O)N(c2ccc(C)cc2C)N=C1C (stereo not given),-1,5,0,13,-10,.,
CC(=O)N(C)C[C@@H]1Oc2ncc(C#Cc3ccc(F)cc3)cc2C(=O)N([C@@H](C)CO)C[C@H]1C,0,.,-3,5,-17,.,
CCSc1nnc(NC(=O)c2cccc3ccccc23)s1,0,-1,-7,4,-2,.,
NCCCC(N)C(=O)O (stereo not given),.,.,0,.,.,.,
O=C(CSc1nc(-c2ccco2)cc(C(F)(F)F)n1)N1CCCc2ccccc21,0,2,25*,1,10,14,
Cc1nc(SC(C(N)=O)c2ccccc2)c(C#N)c(C)c1C (stereo not given),-4,-1,-4,-3,-5,.,
CC1(C)CC(=O)C(C2C3=C(CC(C)(C)CC3=O)Oc3ccccc32)=C(O)C1 (stereo not given),0,0,5,5,-17,.,
C(=Cc1c[nH]c2ccccc12)c1nccc2ccccc12,-2,.,25*,3,-175,23*,
COc1ccc(-c2ccc(-c3noc(-c4ccccc4)n3)c(OC)n2)cc1,-2,0,22*,7,-23,18*,
Oc1c(C=C2N=c3ccccc3=N2)sc(=S)n1C1CCCC1,-2,4,3,11,-34,.,
O=c1c2ccccc2c(-c2ccccc2)nn1-c1cc(Cl)cc(Cl)c1,0,1,31*,1,3,0,
COc1ccc(NC(=O)c2ccc(C(=O)Nc3ccc(OC)cc3OC)cc2)c(OC)c1,0,-1,-2,1,15,.,
CN1C(=O)c2cc(NS(C)(=O)=O)ccc2OC[C@H]2O[C@@H](CC(=O)NCc3ccc(-c4ccccc4)cc3)CC[C@@H]21,.,.,83*,8,.,20*,
COc1ccc2[nH]c3c(c2c1)CCN1C(=O)C(CC(=O)NCCCn2ccnc2)C[C@H](C(=O)N2CCOCC2)[C@@]31C (stereo not given in full),0,.,-4,2,13,.,
O=C(Nc1ccc2c(c1)OCO2)c1ccc2sc([C@H]3C[C@H](O)[C@@H](CO)O3)nc2c1,-1,.,-1,3,1,.,
COc1cccc(NC(=O)CSc2nc3ccccc3c3nc4ccccc4n23)c1,0,0,54*,4,-35,-6,
CCSc1nc2ccc(C)cc2cc1C#N,-1,2,30*,-1,12,12,
CCC(=O)c1ccc(N2CCN(S(=O)(=O)c3ccccc3)CC2)c(F)c1,-3,-1,23*,-1,-42,46*,RORg DNA counter=>40
Cc1cc(C(=O)N2CCC2(C)C(=O)Nc2ccc3[nH]ncc3c2)nn1C (stereo not given),-2,.,-4,1,7,.,
COC(=O)c1ccc(NC(=O)c2ccc3c(c2)C(=O)N(C)C3=O)cc1,-1,0,52*,0,-5,34*,RORg DNA counter=>40
Cc1noc(NS(=O)(=O)c2ccc(NC(=O)CSc3ncccn3)cc2)c1C,3,-1,-6,1,-13,.,
CC(=O)NCCNC(=O)Cn1nnc(-c2ccccc2)c1COc1ccc2ccccc2c1,-2,.,-2,2,-13,.,
CC(c1nc2ccccc2[nH]1)n1c(=O)c(-c2cccs2)nc2ccccc21 (stereo not given),0,.,30*,6,.,18*,
O=C(NCc1ccco1)C1CC(c2ccccc2C(F)(F)F)=NO1 (stereo not given),0,4,1,5,16,.,
COc1cccc(C(=O)N=c2sc3c(C)ccc(OC)c3n2C)c1,-1,-1,24*,2,-95,5,
NS(=O)(=O)c1ccc(CCNc2ccccc2[N+](=O)[O-])cc1,-1,1,21*,2,-37,13,
Cc1cc(Oc2cccnc2)ccc1NC(=O)Cc1cn(C)c2ccccc12,0,.,-2,6,.,.,
c1ccc(CN2CCC3CC2c2ccc(N4CCOCC4)cc23)cc1 (stereo not given),1,.,-6,0,-5,.,
COc1cccc(NC(=O)CNC(=O)[C@@H]2Cc3ccccc3CN2C(=O)OC(C)(C)C)c1,2,4,5,-5,-12,.,
